Data published in ChEMBL document CHEMBL2380295, “Structure-activity studies on the side chain of a simplified analog of aplysiatoxin (aplog-1) with anti-proliferative activity” (Bioorg Med Chem, 2013).

Columns and labels:
HCT-116 = assay: Growth inhibition of human HCT116 cells after 48 hrs by sulforhodamine B assay; assay type: functional; details: HCT-116, 48 h
Procedure, shortened: (§1)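 Yamori 39-line human cancer panel, NCI method with modifications. Cells plated in RPMI 1640 plus 5% FBS, attached overnight, then exposed 48 h to compound at 10^-8, 10^-7, 10^-6, 10^-5 and 10^-4 M. Sulforhodamine B staining read at 525 nm; % growth = 100[(T−T0)/(C−T0)] from duplicate-point averages, with T0 the time-zero absorbance. GI50 is the concentration giving 50.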

KM12 = assay: Growth inhibition of human KM12 cells after 48 hrs by sulforhodamine B assay; assay type: functional; details: KM12, 48 h; procedure, shortened: as §1
[1] = Cytotoxicity against human Raji cells assessed as cell viability at 10^-7 M; assay type: cell-based; details: read-out: Activity
SNB-78 = assay: Growth inhibition of human SNB78 cells after 48 hrs by sulforhodamine B assay; assay type: functional; details: SNB-78, 48 h; procedure, shortened: as §1
[2] = target: T1, Protein kinase C delta type (Homo sapiens, UniProt Q05655); assay: Inhibition of [3H]PDBu binding to PKCdelta-C1A domain peptide (unknown origin)
T1 sequence (Q05655 whole entry, the tested form may be a part): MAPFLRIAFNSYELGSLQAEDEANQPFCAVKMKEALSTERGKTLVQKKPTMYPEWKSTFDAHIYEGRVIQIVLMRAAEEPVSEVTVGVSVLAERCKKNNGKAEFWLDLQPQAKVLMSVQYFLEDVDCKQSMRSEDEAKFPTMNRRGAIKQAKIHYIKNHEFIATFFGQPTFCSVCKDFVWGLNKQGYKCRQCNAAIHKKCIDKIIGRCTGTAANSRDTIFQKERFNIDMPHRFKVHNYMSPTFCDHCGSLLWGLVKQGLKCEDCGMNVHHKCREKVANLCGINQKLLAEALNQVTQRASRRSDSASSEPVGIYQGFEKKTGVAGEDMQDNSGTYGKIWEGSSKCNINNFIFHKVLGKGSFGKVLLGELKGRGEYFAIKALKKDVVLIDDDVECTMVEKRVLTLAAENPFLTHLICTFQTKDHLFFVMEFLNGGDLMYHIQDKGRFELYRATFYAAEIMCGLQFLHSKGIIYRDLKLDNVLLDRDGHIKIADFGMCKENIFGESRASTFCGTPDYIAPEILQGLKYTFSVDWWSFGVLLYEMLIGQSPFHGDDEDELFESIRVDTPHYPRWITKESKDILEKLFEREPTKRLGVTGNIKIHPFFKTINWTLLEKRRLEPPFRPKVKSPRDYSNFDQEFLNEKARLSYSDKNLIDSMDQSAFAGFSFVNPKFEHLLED
Procedure, shortened: (§2)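 Competitive [3H]PDBu binding used 14 or 40 nM PKCδ C1 peptide and 20 nM [3H]PDBu (19.6 Ci/mmol), in 50 mM Tris-maleate (pH 7.4 at 4 °C) with 50 µg/mL phosphatidylserine, 3 mg/mL bovine γ-globulin and varied inhibitor concentrations. IC50 was taken as 50% inhibition of specific binding. Ki was derived by the Sharkey–Blumberg method.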

MCF7 = assay: Growth inhibition of human MCF7 cells after 48 hrs by sulforhodamine B assay; assay type: functional; details: MCF7, 48 h; procedure, shortened: as §1
NCI-H226 = assay: Growth inhibition of human NCI-H226 cells after 48 hrs by sulforhodamine B assay; assay type: functional; details: NCI-H226, 48 h; procedure, shortened: as §1
MKN-7 = assay: Growth inhibition of human MKN7 cells after 48 hrs by sulforhodamine B assay; assay type: functional; details: MKN-7, 48 h; procedure, shortened: as §1
DMS-273 = assay: Growth inhibition of human DMS273 cells after 48 hrs by sulforhodamine B assay; assay type: functional; details: DMS-273, 48 h; procedure, shortened: as §1
[3] = Growth inhibition of human MKN1 cells after 48 hrs by sulforhodamine B assay; assay type: functional; details: MKN-1, 48 h; procedure, shortened: as §1
[4] = target: T1, Protein kinase C delta type; assay: Inhibition of [3H]PDBu binding to PKCdelta-C1B domain peptide (unknown origin); procedure, shortened: as §2
NCI-H460 = assay: Growth inhibition of human NCI-H460 cells after 48 hrs by sulforhodamine B assay; assay type: functional; details: NCI-H460, 48 h; procedure, shortened: as §1
MDA-MB-231 = assay: Growth inhibition of human MDA-MB-231 cells after 48 hrs by sulforhodamine B assay; assay type: functional; details: MDA-MB-231, 48 h; procedure, shortened: as §1
A549 = assay: Growth inhibition of human A549 cells after 48 hrs by sulforhodamine B assay; assay type: functional; details: A549, 48 h; procedure, shortened: as §1
HCT-15 = assay: Growth inhibition of human HCT15 cells after 48 hrs by sulforhodamine B assay; assay type: functional; details: HCT-15, 48 h; procedure, shortened: as §1
[5] = Growth inhibition of human BSY1 cells after 48 hrs by sulforhodamine B assay; assay type: functional; details: BSY-1, 48 h; procedure, shortened: as §1
[6] = Growth inhibition of human RXF631L cells after 48 hrs by sulforhodamine B assay; assay type: functional; details: RXF 631, 48 h; procedure, shortened: as §1
OVCAR-3 = assay: Growth inhibition of human OVCAR3 cells after 48 hrs by sulforhodamine B assay; assay type: functional; details: OVCAR-3, 48 h; procedure, shortened: as §1
OVCAR-8 = assay: Growth inhibition of human OVCAR8 cells after 48 hrs by sulforhodamine B assay; assay type: functional; details: OVCAR-8, 48 h; procedure, shortened: as §1
PC-3 = assay: Growth inhibition of human PC3 cells after 48 hrs by sulforhodamine B assay; assay type: functional; details: PC-3, 48 h; procedure, shortened: as §1
SF-268 = assay: Growth inhibition of human SF268 cells after 48 hrs by sulforhodamine B assay; assay type: functional; details: SF-268, 48 h; procedure, shortened: as §1
[7] = Octanol-water partition coefficient, log P of the compound by HPLC analysis; assay type: physicochemical
Procedure, shortened: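 log P was estimated from HPLC retention, with column dead time measured using unretained formamide.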

ACHN = assay: Growth inhibition of human ACHN cells after 48 hrs by sulforhodamine B assay; assay type: functional; procedure, shortened: as §1
DMS-114 = assay: Growth inhibition of human DMS114 cells after 48 hrs by sulforhodamine B assay; assay type: functional; details: DMS-114, 48 h; procedure, shortened: as §1
LOX IMVI = assay: Growth inhibition of human LOXIMVI cells after 48 hrs by sulforhodamine B assay; assay type: functional; procedure, shortened: as §1
[8] = Growth inhibition of human HCC2998 cells after 48 hrs by sulforhodamine B assay; assay type: functional; details: HCC 2998, 48 h; procedure, shortened: as §1
St-4 = assay: Growth inhibition of human St-4 cells after 48 hrs by sulforhodamine B assay; assay type: functional; details: St-4, 48 h; procedure, shortened: as §1
OVCAR-4 = assay: Growth inhibition of human OVCAR4 cells after 48 hrs by sulforhodamine B assay; assay type: functional; details: OVCAR-4, 48 h; procedure, shortened: as §1
NCI-H522 = assay: Growth inhibition of human NCI-H522 cells after 48 hrs by sulforhodamine B assay; assay type: functional; details: NCI-H522, 48 h; procedure, shortened: as §1
SF-295 = assay: Growth inhibition of human SF295 cells after 48 hrs by sulforhodamine B assay; assay type: functional; details: SF-295, 48 h; procedure, shortened: as §1
[9] = Growth inhibition of human HBC4 cells after 48 hrs by sulforhodamine B assay; assay type: functional; details: HBC4, 48 h; procedure, shortened: as §1
U-251 = assay: Growth inhibition of human U251 cells after 48 hrs by sulforhodamine B assay; assay type: functional; details: U-251, 48 h; procedure, shortened: as §1
MKN-45 = assay: Growth inhibition of human MKN45 cells after 48 hrs by sulforhodamine B assay; assay type: functional; details: MKN-45, 48 h; procedure, shortened: as §1
OVCAR-5 = assay: Growth inhibition of human OVCAR5 cells after 48 hrs by sulforhodamine B assay; assay type: functional; details: OVCAR-5, 48 h; procedure, shortened: as §1
NCI-H23 = assay: Growth inhibition of human NCI-H23 cells after 48 hrs by sulforhodamine B assay; assay type: functional; details: NCI-H23, 48 h; procedure, shortened: as §1
SF-539 = assay: Growth inhibition of human SF539 cells after 48 hrs by sulforhodamine B assay; assay type: functional; details: SF-539, 48 h; procedure, shortened: as §1
[10] = Cytotoxicity against human Raji cells assessed as cell viability at 10^-6 M; assay type: cell-based; details: read-out: Activity
SK-OV-3 = assay: Growth inhibition of human SKOV3 cells after 48 hrs by sulforhodamine B assay; assay type: functional; details: SK-OV-3, 48 h; procedure, shortened: as §1
Mus musculus = organism: Mus musculus; assay: Toxicity in ICR mouse assessed as development of tumors at 8.5 nmol treated twice a week from week 1 to week 20; assay type: organism-based; details: in vivo
Procedure, shortened: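 Mouse skin two-stage carcinogenesis: initiation by a single application of 390 nmol DMBA. From one week later, 8.5 nmol test compound was applied twice weekly from week 1 to week 20. The control group received DMBA then 1.7 nmol TPA twice weekly. Tumor development was monitored over time.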

[11] = Growth inhibition of human HBC5 cells after 48 hrs by sulforhodamine B assay; assay type: functional; details: HBC5, 48 h; procedure, shortened: as §1
Human gammaherpesvirus 4 [12] = assay: Induction of EBV-early antigen expressed in human Raji cells at 10^-7 M after 48 hrs by immunofluorescence assay relative to control; assay type: organism-based; details: human gammaherpesvirus 4, raji, 0.1 µM
Procedure, shortened: (§3)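 Raji B-lymphoblastoid cells (5 × 10^5/mL) in RPMI 1640 with 10% FBS, with 4 mM sodium n-butyrate as synergist and test compound at 10^-7 or 10^-6 M (final DMSO 0.4%). Incubated 48 h at 37 °C under 5% CO2. Smears were stained by indirect immunofluorescence using NPC patient serum and FITC anti-human IgG. At least 500 cells counted; % EA-positive recorded; n = 3, SEM.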

MKN-28 = assay: Growth inhibition of human MKN28 cells after 48 hrs by sulforhodamine B assay; assay type: functional; details: MKN-28, 48 h; procedure, shortened: as §1
HT-29 = assay: Growth inhibition of human HT-29 cells after 48 hrs by sulforhodamine B assay; assay type: functional; details: HT-29, 48 h; procedure, shortened: as §1
DU-145 = assay: Growth inhibition of human DU145 cells after 48 hrs by sulforhodamine B assay; assay type: functional; details: DU-145, 48 h; procedure, shortened: as §1
Human gammaherpesvirus 4 [13] = assay: Induction of EBV-early antigen expressed in human Raji cells at 10^-6 M after 48 hrs by immunofluorescence assay relative to control; assay type: organism-based; details: human gammaherpesvirus 4, raji, 1 µM; procedure, shortened: as §3
SNB-75 = assay: Growth inhibition of human SNB75 cells after 48 hrs by sulforhodamine B assay; assay type: functional; details: SNB-75, 48 h; procedure, shortened: as §1
MKN-74 = assay: Growth inhibition of human MKN74 cells after 48 hrs by sulforhodamine B assay; assay type: functional; details: MKN-74, 48 h; procedure, shortened: as §1

For CC1(C)CC[C@@H]2CC(=O)O[C@@H](CO)CC(=O)O[C@@H]3C[C@@H](CCCCc4cc(O)ccc4Br)O[C@@]1(C3)O2, the GI50 (HCT-116) was 10.7 µM, the GI50 (KM12) was 4.27 µM and the viability at 0.1 µM [1] was 50%. The GI50 (SNB-78) was 15.5 µM, the Ki [2] was 0.066 µM and the GI50 (MCF7) was 18.2 µM. The GI50 (NCI-H226) was 11.7 µM, the GI50 (MKN-7) was 6.92 µM and the GI50 (DMS-273) was 11.7 µM. The GI50 [3] was 11.7 µM, the Ki [4] was 0.0035 µM and the GI50 (NCI-H460) was 1.66 µM. For the same molecule, the GI50 (MDA-MB-231) was 0.468 µM, the GI50 (A549) was 5.01 µM and the GI50 (HCT-15) was 15.5 µM. The GI50 [5] was 2.63 µM, the GI50 [6] was 16.2 µM and the GI50 (OVCAR-3) was 13.5 µM. For the same molecule, the GI50 (OVCAR-8) was 16.2 µM, the GI50 (PC-3) was 2.95 µM and the GI50 (SF-268) was 12.6 µM. It also gave a logP [7] of 4, a GI50 (ACHN) of 5.13 µM and a GI50 (DMS-114) of 12.6 µM. It also gave a GI50 (LOX IMVI) of 0.794 µM, a GI50 [8] of 0.794 µM and a GI50 (St-4) of 0.955 µM. The GI50 (OVCAR-4) was 14.5 µM, the GI50 (NCI-H522) was 13.5 µM and the GI50 (SF-295) was 5.5 µM. For the same molecule, the GI50 [9] was 0.0977 µM, the GI50 (U-251) was 12.6 µM and the GI50 (MKN-45) was 1.82 µM. It also gave a GI50 (OVCAR-5) of 7.76 µM, a GI50 (NCI-H23) of 11.5 µM and a GI50 (SF-539) of 11 µM. The viability at 1 µM [10] was 40%, the GI50 (SK-OV-3) was 15.5 µM and the Activity (Mus musculus) was “Non-toxic”. For the same molecule, the GI50 [11] was 15.8 µM, the Activity (Human gammaherpesvirus 4 [12]) was 1.8% and the GI50 (MKN-28) was 12 µM. It also gave a GI50 (HT-29) of 13.2 µM, a GI50 (DU-145) of 11.5 µM and an Activity (Human gammaherpesvirus 4 [13]) of 1.9%. It also gave a GI50 (SNB-75) of 12.3 µM and a GI50 (MKN-74) of 13.8 µM.
